# Experimental data: ChEMBL document CHEMBL2407081, “Discovery of potent, isoform-selective inhibitors of histone deacetylase containing chiral heterocyclic capping groups and a N-(2-aminophenyl)benzamide binding unit” (J Med Chem, 2013)
# pIC50: −log10 of the molar value. Active and inactive are the calls of the source. The calls are words filed in the database; no cut-off is given here.
# Tests used:
# [1] = system: Jurkat; test: Cell cycle arrest in human Jurkat cells assessed as accumulation at S phase at 10 uM after 24 hrs by FITC/propidium iodide staining-based FACS flow cytometric analysis (reference value: 15.3%); format: functional
# How it was run: (§1)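 HeLa and Jurkat human cells were cultured for 24 h with compound at two concentrations. The control was an equal volume of the DMSO diluent. Cellular DNA and protein content were then measured by flow cytometry, and the percentage of cells in sub-G1, G0/G1, S and G2/M was read out.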
# [2] = Octanol-water partition coefficient, log p of the compound; format: physicochemical
# [3] = system: A549; test: Cytotoxicity against human A549 cells assessed as growth inhibition by measuring cellular ATP level after 72 hrs by cell-titer glo assay; format: functional, cell-based; conditions: A549, 72 h
# [4] = target: Cytochrome P450 2C19 (Homo sapiens, UniProt P33261); test: Inhibition of CYP2C19 (unknown origin); format: ADME
# [5] = Lipophilicity, log D of the compound at pH 7.4; format: physicochemical; conditions: buffer
# [6] = target: Histone deacetylase 3/NCoR1 (Homo sapiens, UniProt O15379); test: Inhibition of recombinant HDAC3-NCoR1 (unknown origin) using MAL as substrate incubated for 3 hrs prior to substrate addition measured after 60 mins by fluorescence plate reader analysis; format: protein-complex assay
# [7] = target: Cytochrome P450 2C9 (Homo sapiens, UniProt P11712); test: Inhibition of CYP2C9 (unknown origin); format: ADME
# [8] = target: Histone deacetylase 2 (Homo sapiens, UniProt Q92769); test: Inhibition of recombinant His-tagged HDAC2 (1 to 488) (unknown origin) using MAL as substrate incubated for 3 hrs prior to substrate addition measured after 60 mins by fluorescence plate reader analysis
# [9] = system: HeLa; test: Induction of apoptosis in human HeLa cells assessed as PARP cleavage at 1 to 10 uM after 24 hrs by Western blot analysis; format: functional, cell-based
# [10] = target: Histone deacetylase 3/NCoR1 (Homo sapiens) (UniProt O15379+O75376); test: Inhibition of recombinant HDAC3-NCoR1 (unknown origin) assessed as slow tight binding at 0.02 to 20 uM; format: protein-complex assay
# [11] = target: T1, Cytochrome P450 3A4 (Homo sapiens, UniProt P08684); test: Inhibition of CYP3A4 (unknown origin) using vivid red as substrate; format: ADME
# [12] = target: Histone deacetylase 1 (Homo sapiens, UniProt Q13547); test: Inhibition of recombinant C-terminal FLAG-tagged HDAC1 (unknown origin) expressed in Escherichia coli BL21 using MAL as substrate incubated for 1 hr prior to substrate addition measured after 60 mins by fluorescence plate reader analysis
# [13] = system: Jurkat; test: Cell cycle arrest in human Jurkat cells assessed as accumulation at sub-G1 phase at 1 uM after 24 hrs by FITC/propidium iodide staining-based FACS flow cytometric analysis (reference value: 6.8%); format: functional; how it was run: as §1
# [14] = target: T1, Cytochrome P450 3A4; test: Inhibition of CYP3A4 (unknown origin) using vivid green as substrate; format: ADME
# [15] = system: HeLa; test: Cell cycle arrest in human HeLa cells assessed as accumulation at G2/M phase at 10 uM after 24 hrs by FITC/propidium iodide staining-based FACS flow cytometric analysis; format: functional; how it was run: as §1
# [16] = system: MCF7; test: Cytotoxicity against human MCF7 cells assessed as growth inhibition by measuring cellular ATP level after 72 hrs by cell-titer glo assay; format: functional, cell-based; conditions: MCF7, 72 h
# [17] = system: Jurkat; test: Cell cycle arrest in human Jurkat cells assessed as accumulation at S phase at 1 uM after 24 hrs by FITC/propidium iodide staining-based FACS flow cytometric analysis (reference value: 22.3%); format: functional; how it was run: as §1
# [18] = target: Cytochrome P450 2D6 (Homo sapiens, UniProt P10635); test: Inhibition of CYP2D6 (unknown origin); format: ADME
# [19] = target: T2, Histone deacetylase 8 (Homo sapiens, UniProt Q9BY41); test: Inhibition of recombinant HDAC8 (unknown origin) expressed in Escherichia coli BL21 using MAL as substrate incubated for 15 mins prior to substrate addition measured after 60 mins by fluorescence plate reader analysis
# T2 sequence (Q9BY41 whole entry): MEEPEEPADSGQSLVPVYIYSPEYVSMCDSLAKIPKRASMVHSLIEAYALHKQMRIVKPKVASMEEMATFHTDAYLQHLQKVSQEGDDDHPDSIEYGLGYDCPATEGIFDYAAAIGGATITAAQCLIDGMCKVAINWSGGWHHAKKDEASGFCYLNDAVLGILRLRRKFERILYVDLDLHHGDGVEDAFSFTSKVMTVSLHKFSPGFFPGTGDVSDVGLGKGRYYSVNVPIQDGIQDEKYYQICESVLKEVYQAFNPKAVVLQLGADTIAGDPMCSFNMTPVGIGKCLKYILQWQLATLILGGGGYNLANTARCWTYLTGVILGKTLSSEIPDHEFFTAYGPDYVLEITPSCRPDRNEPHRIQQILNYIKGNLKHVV
# [20] = Kinetic solubility of the compound; format: physicochemical; conditions: read-out: Kinetic_solubility
# How it was run: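 Solubility was measured by chemiluminescent nitrogen detection.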
# [21] = system: HCT-116; test: Cytotoxicity against human HCT116 cells assessed as growth inhibition by measuring cellular ATP level after 72 hrs by cell-titer glo assay; format: functional, cell-based; conditions: HCT-116, 72 h
# [22] = system: Jurkat; test: Cell cycle arrest in human Jurkat cells assessed as accumulation at G0/G1 phase at 1 uM after 24 hrs by FITC/propidium iodide staining-based FACS flow cytometric analysis (reference value: 55.5%); format: functional; how it was run: as §1
# [23] = system: Jurkat; test: Cell cycle arrest in human Jurkat cells assessed as accumulation at G0/G1 phase at 10 uM after 24 hrs by FITC/propidium iodide staining-based FACS flow cytometric analysis (reference value: 69.5%); format: functional; how it was run: as §1
# [24] = system: Jurkat; test: Induction of apoptosis in human Jurkat cells assessed as PARP cleavage at 1 to 10 uM after 24 hrs by Western blot analysis; format: functional, cell-based
# [25] = system: DU-145; test: Cytotoxicity against human DU145 cells assessed as growth inhibition by measuring cellular ATP level after 72 hrs by cell-titer glo assay; format: functional, cell-based; conditions: DU-145, 72 h
# [26] = system: Jurkat; test: Cell cycle arrest in human Jurkat cells assessed as accumulation at G2/M phase at 10 uM after 24 hrs by FITC/propidium iodide staining-based FACS flow cytometric analysis (reference value: 13.2%); format: functional; how it was run: as §1
# [27] = Permeability of the compound by PAMPA; format: ADME; conditions: read-out: permeability
# [28] = system: Jurkat; test: Cell cycle arrest in human Jurkat cells assessed as accumulation at G2/M phase at 1 uM after 24 hrs by FITC/propidium iodide staining-based FACS flow cytometric analysis (reference value: 14.4%); format: functional; how it was run: as §1
# T1 sequence (P08684 whole entry): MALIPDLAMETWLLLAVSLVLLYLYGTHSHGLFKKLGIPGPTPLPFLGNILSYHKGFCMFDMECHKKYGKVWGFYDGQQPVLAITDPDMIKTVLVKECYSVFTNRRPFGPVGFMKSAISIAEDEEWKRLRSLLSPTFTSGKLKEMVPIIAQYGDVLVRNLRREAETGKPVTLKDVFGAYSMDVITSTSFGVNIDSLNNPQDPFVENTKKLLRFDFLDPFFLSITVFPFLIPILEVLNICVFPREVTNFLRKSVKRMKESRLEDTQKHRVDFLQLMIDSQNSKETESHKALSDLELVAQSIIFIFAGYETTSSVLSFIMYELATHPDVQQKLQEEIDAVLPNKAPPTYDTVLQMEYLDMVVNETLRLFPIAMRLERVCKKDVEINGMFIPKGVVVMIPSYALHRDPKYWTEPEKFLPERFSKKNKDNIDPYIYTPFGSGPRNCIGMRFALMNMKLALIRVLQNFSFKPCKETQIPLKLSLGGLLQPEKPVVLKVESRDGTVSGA
# Sequence of Histone deacetylase 2 (Q92769 whole entry): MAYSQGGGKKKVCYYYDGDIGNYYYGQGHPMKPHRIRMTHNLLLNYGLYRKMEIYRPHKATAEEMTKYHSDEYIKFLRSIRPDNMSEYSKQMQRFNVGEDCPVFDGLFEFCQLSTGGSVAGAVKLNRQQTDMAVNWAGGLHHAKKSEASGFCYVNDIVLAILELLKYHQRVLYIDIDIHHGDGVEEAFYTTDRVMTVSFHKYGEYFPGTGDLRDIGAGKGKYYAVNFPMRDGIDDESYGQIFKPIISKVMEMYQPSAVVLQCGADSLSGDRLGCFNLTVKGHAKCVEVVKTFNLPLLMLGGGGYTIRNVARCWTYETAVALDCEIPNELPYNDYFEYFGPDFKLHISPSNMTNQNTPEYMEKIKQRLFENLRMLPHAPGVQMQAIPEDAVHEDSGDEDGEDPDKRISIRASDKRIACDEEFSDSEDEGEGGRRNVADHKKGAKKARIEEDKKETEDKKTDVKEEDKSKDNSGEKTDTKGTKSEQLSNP
# Sequence of Cytochrome P450 2C19 (P33261 whole entry): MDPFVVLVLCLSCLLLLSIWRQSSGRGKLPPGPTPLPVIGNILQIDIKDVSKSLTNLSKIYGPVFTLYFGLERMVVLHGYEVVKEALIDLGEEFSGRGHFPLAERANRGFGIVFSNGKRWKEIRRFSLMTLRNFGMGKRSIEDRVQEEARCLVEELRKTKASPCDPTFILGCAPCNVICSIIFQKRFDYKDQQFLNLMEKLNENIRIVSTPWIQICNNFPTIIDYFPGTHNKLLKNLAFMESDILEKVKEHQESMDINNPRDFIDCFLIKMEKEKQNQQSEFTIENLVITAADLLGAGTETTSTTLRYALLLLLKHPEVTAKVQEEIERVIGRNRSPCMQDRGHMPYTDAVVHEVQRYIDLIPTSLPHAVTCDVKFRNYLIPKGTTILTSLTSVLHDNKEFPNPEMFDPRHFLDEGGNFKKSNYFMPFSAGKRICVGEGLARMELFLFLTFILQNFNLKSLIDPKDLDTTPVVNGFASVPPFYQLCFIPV
# Sequence of Cytochrome P450 2D6 (P10635 whole entry): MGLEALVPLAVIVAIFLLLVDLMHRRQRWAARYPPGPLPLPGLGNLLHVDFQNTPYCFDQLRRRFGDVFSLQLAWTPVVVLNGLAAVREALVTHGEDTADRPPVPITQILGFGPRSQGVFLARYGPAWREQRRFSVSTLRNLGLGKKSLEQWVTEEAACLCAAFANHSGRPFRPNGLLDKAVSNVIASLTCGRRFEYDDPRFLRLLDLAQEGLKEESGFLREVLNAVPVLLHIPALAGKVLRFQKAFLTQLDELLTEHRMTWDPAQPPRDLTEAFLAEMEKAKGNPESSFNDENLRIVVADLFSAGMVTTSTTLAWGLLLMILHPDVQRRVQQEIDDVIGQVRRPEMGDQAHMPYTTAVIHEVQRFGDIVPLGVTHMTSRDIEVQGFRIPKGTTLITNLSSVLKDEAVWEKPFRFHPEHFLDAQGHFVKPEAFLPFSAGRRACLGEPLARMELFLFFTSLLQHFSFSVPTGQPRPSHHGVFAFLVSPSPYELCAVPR
# Sequence of Histone deacetylase 1 (Q13547 whole entry): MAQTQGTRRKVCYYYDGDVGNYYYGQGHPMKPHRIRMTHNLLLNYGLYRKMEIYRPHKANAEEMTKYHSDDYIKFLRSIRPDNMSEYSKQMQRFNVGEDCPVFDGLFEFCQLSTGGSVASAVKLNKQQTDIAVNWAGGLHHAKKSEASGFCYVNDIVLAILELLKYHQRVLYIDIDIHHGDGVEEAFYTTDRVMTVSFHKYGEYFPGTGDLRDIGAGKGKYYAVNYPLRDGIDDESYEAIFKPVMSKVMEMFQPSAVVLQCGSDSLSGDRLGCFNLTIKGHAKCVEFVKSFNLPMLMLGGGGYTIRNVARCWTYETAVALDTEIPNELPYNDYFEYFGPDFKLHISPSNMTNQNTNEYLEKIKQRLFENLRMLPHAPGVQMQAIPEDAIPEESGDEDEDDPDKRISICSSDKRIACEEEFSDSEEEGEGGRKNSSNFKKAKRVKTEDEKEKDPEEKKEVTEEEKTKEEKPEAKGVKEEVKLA
# Sequence of Cytochrome P450 2C9 (P11712 whole entry): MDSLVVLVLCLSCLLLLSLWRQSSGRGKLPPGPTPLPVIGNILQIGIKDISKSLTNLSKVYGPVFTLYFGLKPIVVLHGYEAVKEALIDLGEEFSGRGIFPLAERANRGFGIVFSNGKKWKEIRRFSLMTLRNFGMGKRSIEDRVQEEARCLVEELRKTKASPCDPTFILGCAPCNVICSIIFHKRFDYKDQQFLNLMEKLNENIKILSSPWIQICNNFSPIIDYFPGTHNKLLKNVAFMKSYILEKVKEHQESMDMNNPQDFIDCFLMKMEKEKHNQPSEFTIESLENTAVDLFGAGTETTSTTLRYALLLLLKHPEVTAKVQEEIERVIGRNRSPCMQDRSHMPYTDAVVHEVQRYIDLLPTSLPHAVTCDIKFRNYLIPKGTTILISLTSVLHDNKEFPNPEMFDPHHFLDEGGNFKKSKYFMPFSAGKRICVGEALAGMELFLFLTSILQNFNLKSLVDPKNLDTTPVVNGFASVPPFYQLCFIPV
smiles,measurement,setting,value
Nc1ccccc1NC(=O)c1ccc(CNC2=N[C@@H](c3ccccc3)CS2)cc1,Activity,[1],35.1%
same,logP,[2],4.65
same,pIC50,[3],5.24
same,pIC50,[4],4.49
same,logD,[5],4.24
same,pIC50,[6],7.92
same,pIC50,[7],4.80
same,pIC50,[8],7.07
same,Activity,[9],inactive
same,inhibition,[10],Active
same,pIC50,[11],4.60
same,pIC50,[12],6.03
same,Activity,[13],36.6%
same,pIC50,[14],4.80
same,Activity,[15],Active
same,pIC50,[16],5.27
same,Activity,[17],6.2%
same,pIC50,[18],7.10
same,pIC50,[19],5.39
same,solubility kinetic,[20],239 µM
same,pIC50,[21],5.66
same,Activity,[22],48.1%
same,Activity,[23],28.5%
same,Activity,[24],Active
same,pIC50,[25],5.19
same,Activity,[26],16.9%
same,Papp,[27],510 nm/s
same,Activity,[28],9.1%
